Measured values: ChEMBL document CHEMBL1138900, “2,5-diketopiperazines as potent, selective, and orally bioavailable oxytocin antagonists. 3. Synthesis, pharmacokinetics, and in vivo potency” (J Med Chem, 2006)
Converted amounts (≈) assume the structure as drawn. Where a SMILES comes first, the peptide text is derived from it. Bridges are numbered along the chain shown (N, C = ends). [ ]: non-standard residue; d: D form. Orn = NCCC[C@H](N)C(=O)O; Mpa = O=C(O)CCS

Legend:
[1] = Lipophilicity, log D by CHI method; format: physicochemical; settings: read-out: Log D
How it was run: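 Lipophilicity determined by an HPLC-based method.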

[2] = Oral bioavailability in rat; format: ADME, organism-based; settings: in vivo
[3] = Clearance in rat; format: ADME, organism-based; settings: in vivo
How it was run: (§1)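 Rat pharmacokinetics, n = 4; dosed at 5 mg/kg in 5% DMSO/95% PEG400. AUC in ng·h mL⁻¹, clearance in mL min⁻¹ kg⁻¹, half-life in h.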

[4] = target: T1, Oxytocin receptor (Homo sapiens, UniProt P30559); assay: Displacement of [3H]oxytocin from human OTR
T1 sequence (P30559 whole entry): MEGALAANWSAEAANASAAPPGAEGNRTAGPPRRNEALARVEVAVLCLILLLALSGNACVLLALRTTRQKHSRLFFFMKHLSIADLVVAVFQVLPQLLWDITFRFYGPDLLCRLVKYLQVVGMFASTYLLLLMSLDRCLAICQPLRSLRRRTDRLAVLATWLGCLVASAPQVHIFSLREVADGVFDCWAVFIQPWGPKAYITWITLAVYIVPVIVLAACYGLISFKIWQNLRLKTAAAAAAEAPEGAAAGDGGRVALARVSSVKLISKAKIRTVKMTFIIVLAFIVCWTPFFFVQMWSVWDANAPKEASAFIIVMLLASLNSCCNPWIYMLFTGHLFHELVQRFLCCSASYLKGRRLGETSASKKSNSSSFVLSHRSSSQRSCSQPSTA

[5] = Clearance in dog; format: ADME, organism-based, Canis lupus familiaris; settings: in vivo
How it was run: (§2)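 Dog pharmacokinetics, n = 3; dosed at 0.6 mg/kg in 5% DMSO/95% PEG400. AUC reported as ng·h mL⁻¹ and clearance as mL min⁻¹ kg⁻¹.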

[6] = Oral bioavailability in dog; format: ADME, organism-based, Canis lupus familiaris; settings: in vivo
[7] = AUC in dog; format: ADME, organism-based, Canis lupus familiaris; parameters: concentration or dose not given beside the values; settings: plasma; how it was run: as §2
[8] = AUC in rat; format: ADME, organism-based; parameters: concentration or dose not given beside the values; settings: plasma; how it was run: as §1
[9] = Solubility of the compound; format: physicochemical
How it was run: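 Aqueous solubility (mg mL⁻¹) measured by precipitation followed by HPLC.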

[10] = target: T2, Oxytocin receptor (Rattus norvegicus, UniProt P70536); assay: Displacement of [3H]oxytocin from rat OTR
T2 sequence (P70536 whole entry): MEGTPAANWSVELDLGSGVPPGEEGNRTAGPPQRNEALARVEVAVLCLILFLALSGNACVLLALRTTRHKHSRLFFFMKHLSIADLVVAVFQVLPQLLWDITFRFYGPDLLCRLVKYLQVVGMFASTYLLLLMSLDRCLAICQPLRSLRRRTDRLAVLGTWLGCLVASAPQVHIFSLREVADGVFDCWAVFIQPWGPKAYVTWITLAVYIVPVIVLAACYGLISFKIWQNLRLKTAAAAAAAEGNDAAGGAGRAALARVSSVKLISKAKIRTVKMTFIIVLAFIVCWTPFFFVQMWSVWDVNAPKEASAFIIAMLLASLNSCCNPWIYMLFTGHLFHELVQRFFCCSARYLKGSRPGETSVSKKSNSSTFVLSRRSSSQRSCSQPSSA

[11] = tested on: Rattus norvegicus; assay: Reduction in oxytocin-induced uterine contraction in iv dosed anaesthetized rat; format: functional, organism-based
How it was run: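 Anaesthetized rats; uterine contractions elicited by iv oxytocin at a standard dose of 0.3 ug/kg. Test compound then given iv in rising doses (0.1, 0.3, 1 mg/kg) and the fall in contractility recorded. Plasma IC50 taken as the plasma concentration giving 50% inhibition of the response to the standard oxytocin dose.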

SMILES	chromatographic logD [1]	bioavailability [2] [%]	clearance [3] [mL/min/kg]	Ki [4] [nM]	clearance [5] [mL/min/kg]	bioavailability [6] [%]	AUC [7] [ng·h/mL]	AUC [8] [ng·h/mL]	solubility [9] [µg/mL]	Ki [10] [nM]	Activity [11] [mg/kg]	IC50 ([11]; Rattus norvegicus) [nM]
COc1ccc([C@H](C(=O)NC(C)(C)C)N2C(=O)[C@@H](C3Cc4ccccc4C3)NC(=O)[C@H]2CC(C)C)cc1F	3.4	–	–	–	–	–	–	–	–	–	–	–
CC(C)C[C@@H]1C(=O)N[C@H](C2Cc3ccccc3C2)C(=O)N1[C@@H](C(=O)NC(C)(C)C)c1ccc2c(c1)OCO2	3.3	48	34	3.98	23	14	–	–	–	–	–	–
CC(C)C[C@@H]1C(=O)N[C@H](C2Cc3ccccc3C2)C(=O)N1[C@@H](C(=O)NCCO)c1ccc(F)cc1	2.3	–	–	–	–	–	–	–	–	–	–	–
CNC(=O)[C@@H](c1ccc(F)cc1F)N1C(=O)[C@@H](C2Cc3ccccc3C2)NC(=O)[C@H]1CC(C)C	2.9	98	32	0.398	13	11	82	3690	89 (≈ 190 µM)	–	–	–
CC(C)C[C@@H]1C(=O)N[C@H](C2Cc3ccccc3C2)C(=O)N1[C@@H](C(=O)NC(C)(C)C)c1ccc2c(c1)CCO2	3.4	27	39	3.98	14	9	–	–	–	–	–	–
CCOc1ccc(C[C@H]2NC(=O)CCSSC[C@@H](C(=O)N3CCC[C@H]3C(=O)N[C@@H](CCCN)C(=O)NCC(N)=O)NC(=O)[C@H](CC(N)=O)NC(=O)[C@H]([C@@H](C)O)NC(=O)[C@H]([C@@H](C)CC)NC2=O)cc1 [ATOSIBAN] ([Mpa][dY](Et)ITNCP[Orn]G-NH2; disulfide 1-6)	–	–	–	39.8	–	–	–	–	–	39.8	0.63	186
CC(C)C[C@@H]1C(=O)N[C@H](C2Cc3ccccc3C2)C(=O)N1[C@@H](C(=O)N(C)Cc1ccccn1)c1ccc(F)cc1	3.2	–	–	–	–	–	–	–	–	–	–	–
CCNS(=O)(=O)c1ccc(-c2ccc([C@H](C(=O)NC(C)(C)C)N3C(=O)[C@@H](C4Cc5ccccc5C4)NC(=O)[C@H]3CC(C)C)cc2)cc1	3.4	–	–	–	–	–	–	–	–	–	–	–
CC(C)C[C@@H]1C(=O)N[C@H](C2Cc3ccccc3C2)C(=O)N1[C@@H](C(=O)N(C)CCO)c1ccc(F)cc1F	2.8	55	19	0.126	6	14	200	2350	159 (≈ 310 µM)	–	–	–
CC(C)C[C@@H]1C(=O)N[C@H](C2Cc3ccccc3C2)C(=O)N1[C@@H](C(=O)O)c1ccc(F)cc1F	1.7	30	53	0.631	21	5	23	805	216 (≈ 473 µM)	–	–	–
CC(C)C[C@@H]1C(=O)N[C@H](C2Cc3ccccc3C2)C(=O)N1[C@@H](C(=O)N1CCOCC1)c1ccc(F)cc1F	3.2	41	16	1.26	8	7	100	2150	–	–	–	–
CC(C)C[C@@H]1C(=O)N[C@H](C2Cc3ccccc3C2)C(=O)N1[C@@H](C(=O)N1CCC1)c1ccc(F)cc1F	3.3	17	22	0.631	4	37	710	660	1 (≈ 2.02 µM)	–	–	–
CC(C)C[C@@H]1C(=O)N[C@H](C2Cc3ccccc3C2)C(=O)N1[C@@H](C(=O)N1CCN(C)CC1)c1ccc(F)cc1	2.7	–	–	–	–	–	–	–	–	–	–	–
CC(C)C[C@@H]1C(=O)N[C@H](C2Cc3ccccc3C2)C(=O)N1[C@@H](C(=O)NC(C)(C)C)c1ccc(N2CCC(O)CC2)cc1	2.4	24	26	3.98	21	10	–	–	–	–	–	–
CC(C)C[C@@H]1C(=O)N[C@H](C2Cc3ccccc3C2)C(=O)N1[C@@H](C(N)=O)c1ccc(F)cc1F	2.5	22	33	0.501	–	–	–	560	1 (≈ 2.2 µM)	–	–	–
CC(C)C[C@@H]1C(=O)N[C@H](C2Cc3ccccc3C2)C(=O)N1[C@@H](C(=O)NC(C)C)c1ccc(N(C)C)cc1	–	2	48	–	15	50	–	–	–	–	–	–
CC(C)C[C@@H]1C(=O)N[C@H](C2Cc3ccccc3C2)C(=O)N1[C@@H](C(=O)N1CC(O)C1)c1ccc(F)cc1F	2.8	12	19	0.631	–	–	–	540	187 (≈ 366 µM)	–	–	–
CC[C@@H](C)[C@@H]1C(=O)N[C@H](C2Cc3ccccc3C2)C(=O)N1[C@@H](C(=O)NC(C)C)c1ccc(N2CCOCC2)cc1	3	31	24	1.58	6	61	–	–	–	–	–	–
Cc1ccc([C@H](C(=O)NC(C)C)N2C(=O)[C@@H](C3Cc4ccccc4C3)NC(=O)[C@H]2CC(C)C)o1	3.3	–	–	–	–	–	–	–	–	–	–	–
CC(C)C[C@@H]1C(=O)N[C@H](C2Cc3ccccc3C2)C(=O)N1[C@@H](C(=O)NCC(F)(F)F)c1ccc(F)cc1	3.3	–	–	–	–	–	–	–	–	–	–	–
CC(C)C[C@@H]1C(=O)N[C@H](C2Cc3ccccc3C2)C(=O)N1[C@@H](C(=O)NCCN1CCCCC1)c1ccc(F)cc1	2	–	–	–	–	–	–	–	–	–	–	–
CC(C)C[C@@H]1C(=O)N[C@H](C2Cc3ccccc3C2)C(=O)N1[C@@H](CO)c1ccc(F)cc1F	–	–	–	12.6	–	–	–	567	–	–	–	–
